Measured values taken from ChEMBL document CHEMBL5705886, “GSK1070916, a potent Aurora B/C kinase inhibitor with broad antitumor activity in tissue culture cells and human tumor xenograft models” (Mol Cancer Ther, 2009).
The source made the active and inactive calls. The rule behind the calls is not given here.

How the values were obtained:
ASPC1 = experiment: Antiproliferative activity against human ASPC1 cells assessed as inhibition of cell viability measured for 6 to 7 days by cell titer glo assay; format: functional, cell-based
How it was run: (§1)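 Tumor lines plated in recommended growth media, overnight at 37°C, 5% CO2, then given serial dilutions; a T=0 plate read with CellTiter-Glo at dosing. After 6–7 d of exposure, viability read by CellTiter-Glo luminescence. No-cell wells subtracted, data expressed as % of DMSO control.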

P3HR-1 = experiment: Antiproliferative activity against human P3HR-1 cells assessed as inhibition of cell viability measured for 6 to 7 days by cell titer glo assay; format: functional, cell-based
How it was run: (§2)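 Cells seeded in recommended growth medium, held overnight at 37°C in 5% CO2, then exposed to serial dilutions of inhibitor for 6–7 d. A time-zero plate was read with CellTiter-Glo at dosing. Luminescent viability read at the end. No-cell wells subtracted as background, data expressed as percent of DMSO control.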

[1] = Antiproliferative activity against human PLB-985 cells assessed as inhibition of cell viability measured for 6 to 7 days by cell titer glo assay; format: functional, cell-based; how it was run: as §2
MV-4-11 (human) = experiment: Antitumor activity in human MV-4-11 cells xenografted in NOD-SCID mouse assessed as median survival time at 20 mg/kg, ip administered once daily for 5 consecutive days with 2 days off scheduled for 3 cycles measured upto 120 days; conditions: time <= 120 day
HCT-116 [2] = experiment: Antiproliferative activity against human HCT-116 cells assessed as inhibition of cell viability measured for 6 to 7 days by cell titer glo assay; format: functional, cell-based; how it was run: as §1
COLO 205 = experiment: Antitumor activity in human COLO 205 cells xenografted in nude mouse assessed as reduction in tumor growth at 25 to 100 mg/kg, ip administered once daily for 5 consecutive days with 2 days off scheduled for 2 cycles measured upto 60 days; conditions: dose 25-100 mg/kg, time 60.0 day
SEM cells = experiment: Antiproliferative activity against human SEM cells assessed as inhibition of cell viability measured for 6 to 7 days by cell titer glo assay; format: functional, cell-based; how it was run: as §2
HL-60 [3] = experiment: Antitumor activity in human HL-60 cells xenografted in SCID mouse assessed as median survival time at 12.5 mg/kg, ip administered once daily for 5 consecutive days with 2 days off scheduled for 2 cycles measured upto 120 days; format: functional; conditions: time <= 120 day
DU-145 = experiment: Antiproliferative activity against human DU-145 cells assessed as inhibition of cell viability measured for 6 to 7 days by cell titer glo assay; format: functional, cell-based
How it was run: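 Cells plated in recommended growth medium, held overnight at 37°C in 5% CO2, then given serial dilutions of inhibitor; a T=0 set read with CellTiter-Glo at dosing. Luminescent viability read after 6–7 d exposure.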

[4] = Antiproliferative activity against human Karpas-231 cells assessed as inhibition of cell viability measured for 6 to 7 days by cell titer glo assay; format: functional, cell-based
How it was run: (§3)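 Cells seeded in recommended growth medium, incubated overnight at 37°C in 5% CO2, then exposed to serial dilutions of inhibitor for 6–7 d. A parallel plate was read with CellTiter-Glo at compound addition as a T=0 value. The luminescent viability readout had no-cell background subtracted and was expressed as % of DMSO control.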

[5] = Antiproliferative activity against human CEM/C1 cells assessed as inhibition of cell viability measured for 6 to 7 days by cell titer glo assay; format: functional, cell-based; how it was run: as §1
U-937 = experiment: Antiproliferative activity against human U-937 cells assessed as inhibition of cell viability measured for 6 to 7 days by cell titer glo assay; format: functional, cell-based
J-RT3-T3-5 = experiment: Antiproliferative activity against human J-RT3-T3-5 cells assessed as inhibition of cell viability measured for 6 to 7 days by cell titer glo assay; format: functional, cell-based; how it was run: as §3
786-0 = experiment: Antiproliferative activity against human 786-0 cells assessed as inhibition of cell viability measured for 6 to 7 days by cell titer glo assay; format: functional, cell-based; how it was run: as §1
SUD4 = experiment: Antiproliferative activity against human SU-DHL-4 cells assessed as inhibition of cell viability measured for 6 to 7 days by cell titer glo assay; format: functional, cell-based; how it was run: as §2
PANC-1 = experiment: Antiproliferative activity against human PANC-1 cells assessed as inhibition of cell viability measured for 6 to 7 days by cell titer glo assay; format: functional, cell-based; how it was run: as §2
NCI-H460 = experiment: Antiproliferative activity against human NCI-H460 cells assessed as inhibition of cell viability measured for 6 to 7 days by cell titer glo assay; format: functional, cell-based; how it was run: as §2
[6] = Toxicity in SCID nude mouse xenografted with human HL-60 cells assessed as body weight loss at 100 mg/kg, ip administered once daily for 5 consecutive days with 2 days off scheduled for 2 cycles measured upto 60 days; format: organism-based; conditions: in vivo, 1440 h, time < 60 day
HCT-116 [7] = experiment: In vivo inhibition of Aurora B in human HCT-116 cells xenografted in athymic nude mouse assessed as inhibition of HH3-S10 phosphorylation administered as single ip dose incubated for 0.5 to 72 hrs; format: functional, organism-based; conditions: dose 25-100 mg/kg, time 0.5-72 hrs
MCF7 = experiment: Antitumor activity in human MCF7 cells xenografted in SCID mouse assessed as reduction in tumor growth at 50 to 100 mg/kg, ip administered once daily for 5 consecutive days with 2 days off scheduled for 3 cycles measured upto 60 days; format: functional, organism-based; conditions: dose 50-100 mg/kg, time <= 60.0 day
HL-60 [8] = experiment: Antitumor activity in human HL-60 cells xenografted in SCID mouse assessed as reduction in tumor growth at 100 mg/kg, ip administered once daily for 5 consecutive days with 2 days off scheduled for 2 cycles measured upto 60 days; format: functional, organism-based; conditions: time 60.0 day
HL-60 [9] = experiment: Antitumor activity in human HL-60 cells xenografted in SCID mouse assessed as median survival time at 50 mg/kg, ip administered once daily for 5 consecutive days with 2 days off scheduled for 2 cycles measured upto 120 days; format: functional; conditions: time <= 120 day
EM-2 = experiment: Antiproliferative activity against human EM-2 cells assessed as inhibition of cell viability measured for 6 to 7 days by cell titer glo assay; format: functional, cell-based; how it was run: as §1
SU-DHL10 = experiment: Antiproliferative activity against human SU-DHL-10 cells assessed as inhibition of cell viability measured for 6 to 7 days by cell titer glo assay; format: functional, cell-based; how it was run: as §2
SW1417 = experiment: Antiproliferative activity against human SW1417 cells assessed as inhibition of cell viability measured for 6 to 7 days by cell titer glo assay; format: functional, cell-based; how it was run: as §2
GA-10 = experiment: Antiproliferative activity against human GA-10 cells assessed as inhibition of cell viability measured for 6 to 7 days by cell titer glo assay; format: functional, cell-based; how it was run: as §1
HuT78 = experiment: Antiproliferative activity against human HuT78 cells assessed as inhibition of cell viability measured for 6 to 7 days by cell titer glo assay; format: functional, cell-based; how it was run: as §3
SK-MEL-28 = experiment: Antiproliferative activity against human SK-MEL-28 cells assessed as inhibition of cell viability measured for 6 to 7 days by cell titer glo assay; format: functional, cell-based; how it was run: as §2
CCRF-CEM = experiment: Antiproliferative activity against human CCRF-CEM cells assessed as inhibition of cell viability measured for 6 to 7 days by cell titer glo assay; format: functional, cell-based; how it was run: as §1
NOMO-1 = experiment: Antiproliferative activity against human NOMO-1 cells assessed as inhibition of cell viability measured for 6 to 7 days by cell titer glo assay; format: functional, cell-based; how it was run: as §2
COLO 201 = experiment: Antiproliferative activity against human COLO201 cells assessed as inhibition of cell viability measured for 6 to 7 days by cell titer glo assay; format: functional, cell-based; how it was run: as §1
NCI-H157 = experiment: Antiproliferative activity against human NCI-H157 cells assessed as inhibition of cell viability measured for 6 to 7 days by cell titer glo assay; format: functional, cell-based; how it was run: as §3

For `CCn1cc(-c2ccnc3[nH]c(-c4cccc(CN(C)C)c4)cc23)c(-c2ccc(NC(=O)N(C)C)cc2)n1` [GSK-1070916], the EC50 (ASPC1) was 2 nM, the EC50 (P3HR-1) was 8 nM and the EC50 [1] was 1 nM. The MST (MV-4-11 (human)) was 103 days, the EC50 (HCT-116 [2]) was 8 nM and the Activity (COLO 205) was “inactive”. The EC50 (SEM cells) was 3 nM, the MST (HL-60 [3]) was 44 days and the EC50 (DU-145) was 15 nM. The EC50 [4] was 3 nM, the EC50 [5] was 6 nM and the EC50 (U-937) was 5 nM. It also gave an EC50 (J-RT3-T3-5) of 9 nM, an EC50 (786-0) of 57 nM and an EC50 (SUD4) of 5 nM. The EC50 (PANC-1) was 13 nM, the EC50 (NCI-H460) was 14 nM and the Activity [6] was “Toxic”. The Activity (HCT-116 [7]) was “Dose-Dependent Effect”, the Activity (MCF7) was “inactive” and the Activity (HL-60 [8]) was “Active”. The MST (HL-60 [9]) was 83 days, the EC50 (EM-2) was 4 nM and the EC50 (SU-DHL10) was 15 nM. The EC50 (SW1417) was 19 nM, the EC50 (GA-10) was 4 nM and the EC50 (HuT78) was 14 nM. For the same compound, the EC50 (SK-MEL-28) was 7 nM, the EC50 (CCRF-CEM) was 7 nM and the EC50 (NOMO-1) was 2 nM. It also gave an EC50 (COLO 201) of 2 nM and an EC50 (NCI-H157) of 8 nM.
